# Laboratory results published in ChEMBL document CHEMBL1165899, “Synthesis and antitumor evaluation of novel cyclic arylsulfonylureas: ADME-T and pharmacophore prediction” (2010).
# Tests used:
# Assay type in all cases: functional
# SK-MEL-5 = assay: Growth inhibition of human SK-MEL-5 cells at 10 uM after 48 hrs by sulforhodamine B assay relative to control; conditions: SK-MEL-5, 48 h, read-out: GI
# SK-MEL-2 = assay: Growth inhibition of human SK-MEL-2 cells at 10 uM after 48 hrs by sulforhodamine B assay relative to control; conditions: SK-MEL-2, 48 h, read-out: GI
# Malme-3M = assay: Growth inhibition of human MALME-3M cells at 10 uM after 48 hrs by sulforhodamine B assay relative to control; conditions: read-out: GI
# M14 = assay: Growth inhibition of human M14 cells at 10 uM after 48 hrs by sulforhodamine B assay relative to control; conditions: M14, 48 h, read-out: GI
# LOX IMVI = assay: Growth inhibition of human LOXIMVI cells at 10 uM after 48 hrs by sulforhodamine B assay relative to control; conditions: read-out: GI
# UO-31 = assay: Growth inhibition of human UO31 cells at 10 uM after 48 hrs by sulforhodamine B assay relative to control; conditions: UO-31, 48 h, read-out: GI
# Summary of the method: (§1)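 NCI 60-cell-line single-dose screen at 10 µM. Cells were plated at 5000–40,000 cells/well according to doubling time, in medium with 2 mM L-glutamine, and held 24 h at 37 °C, 5% CO₂, 100% humidity before drug. Time-zero plates were TCA-fixed. Exposure was 48 h, then TCA fixation and sulforhodamine B staining for 10 min, acetic acid washes, 10 mM trizma solubilization and A515. % inhibition = 100 − % activity, where 100% is the DMSO-solvent control.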
# TK-10 = assay: Growth inhibition of human TK10 cells at 10 uM after 48 hrs by sulforhodamine B assay relative to control; conditions: TK-10, 48 h, read-out: GI; summary of the method: as §1
# SN12C = assay: Growth inhibition of human SN12C cells at 10 uM after 48 hrs by sulforhodamine B assay relative to control; conditions: read-out: GI
# RXF 393 = assay: Growth inhibition of human RXF393 cells at 10 uM after 48 hrs by sulforhodamine B assay relative to control; conditions: RXF 393, 48 h, read-out: GI
# A498 = assay: Growth inhibition of human A498 cells at 10 uM after 48 hrs by sulforhodamine B assay relative to control; conditions: A498, 48 h, read-out: GI
# MOLT-4 = assay: Growth inhibition of human MOLT4 cells at 10 uM after 48 hrs by sulforhodamine B assay relative to control; conditions: MOLT-4, 48 h, read-out: GI
# K562 = assay: Growth inhibition of human K562 cells at 10 uM after 48 hrs by sulforhodamine B assay relative to control; conditions: K562, 48 h, read-out: GI
# HL-60(TB) = assay: Growth inhibition of human HL-60(TB) cells at 10 uM after 48 hrs by sulforhodamine B assay relative to control; conditions: HL-60, 48 h, read-out: GI
# Summary of the method: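 Part of a 60-cell-line panel screen at a single concentration. Cells were plated at 5000–40,000 cells/well according to doubling time and pre-incubated 24 h at 37 °C, 5% CO₂, with time-zero plates fixed. Drug exposure ran 48 h. Plates were stained with SRB, rinsed with 1% acetic acid, dye dissolved in 10 mM trizma base, read at 515 nm. % inhibition = 100 − % activity versus DMSO-only wells; 100–200% denotes lethality.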
# CCRF-CEM = assay: Growth inhibition of human CCRF-CEM cells at 10 uM after 48 hrs by sulforhodamine B assay relative to control; conditions: read-out: GI
# DU-145 = assay: Growth inhibition of human DU145 cells at 10 uM after 48 hrs by sulforhodamine B assay relative to control; conditions: DU-145, 48 h, read-out: GI
# OVCAR-5 = assay: Growth inhibition of human OVCAR5 cells at 10 uM after 48 hrs by sulforhodamine B assay relative to control; conditions: OVCAR-5, 48 h, read-out: GI
# OVCAR-4 = assay: Growth inhibition of human OVCAR4 cells at 10 uM after 48 hrs by sulforhodamine B assay relative to control; conditions: OVCAR-4, 48 h, read-out: GI
# OVCAR-3 = assay: Growth inhibition of human OVCAR-3 cells at 10 uM after 48 hrs by sulforhodamine B assay relative to control; conditions: OVCAR-3, 48 h, read-out: GI
# NCI/ADR-RES = assay: Growth inhibition of human NCI/ADR-RES cells at 10 uM after 48 hrs by sulforhodamine B assay relative to control; conditions: read-out: GI
# MCF7 = assay: Growth inhibition of human MCF7 cells at 10 uM after 48 hrs by sulforhodamine B assay relative to control; conditions: MCF7, 48 h, read-out: GI
# SW-620 = assay: Growth inhibition of human SW620 cells at 10 uM after 48 hrs by sulforhodamine B assay relative to control; conditions: SW-620, 48 h, read-out: GI; summary of the method: as §1
# HCT-15 = assay: Growth inhibition of human HCT15 cells at 10 uM after 48 hrs by sulforhodamine B assay relative to control; conditions: HCT-15, 48 h, read-out: GI
# HCT-116 = assay: Growth inhibition of human HCT116 cells at 10 uM after 48 hrs by sulforhodamine B assay relative to control; conditions: HCT-116, 48 h, read-out: GI
# HCC 2998 = assay: Growth inhibition of human HCC2998 cells at 10 uM after 48 hrs by sulforhodamine B assay relative to control; conditions: HCC 2998, 48 h, read-out: GI
# COLO 205 = assay: Growth inhibition of human COLO205 cells at 10 uM after 48 hrs by sulforhodamine B assay relative to control; conditions: COLO 205, 48 h, read-out: GI
# NCI-H522 = assay: Growth inhibition of human NCI-H522 cells at 10 uM after 48 hrs by sulforhodamine B assay relative to control; conditions: NCI-H522, 48 h, read-out: GI
# NCI-H322M = assay: Growth inhibition of human NCI-H322M cells at 10 uM after 48 hrs by sulforhodamine B assay relative to control; conditions: read-out: GI
# NCI-H23 = assay: Growth inhibition of human NCI-H23 cells at 10 uM after 48 hrs by sulforhodamine B assay relative to control; conditions: NCI-H23, 48 h, read-out: GI
# NCI-H226 = assay: Growth inhibition of human NCI-H226 cells at 10 uM after 48 hrs by sulforhodamine B assay relative to control; conditions: NCI-H226, 48 h, read-out: GI
# A549 = assay: Growth inhibition of human A549 cells at 10 uM after 48 hrs by sulforhodamine B assay relative to control; conditions: A549, 48 h, read-out: GI
# SF-268 = assay: Growth inhibition of human SF268 cells at 10 uM after 48 hrs by sulforhodamine B assay relative to control; conditions: SF-268, 48 h, read-out: GI
# SF-539 = assay: Growth inhibition of human SF539 cells at 10 uM after 48 hrs by sulforhodamine B assay relative to control; conditions: SF-539, 48 h, read-out: GI
compound,measurement,setting,value
CN(C)c1ccc(/C=C2\NC(=O)N(S(=O)(=O)c3ccc(Cl)cc3)C2=O)cc1,inhibition of growth at 10 µM,SK-MEL-5,-3.11%
same,inhibition of growth at 10 µM,SK-MEL-2,1.29%
same,inhibition of growth at 10 µM,Malme-3M,-49.7%
same,inhibition of growth at 10 µM,M14,200%
same,inhibition of growth at 10 µM,LOX IMVI,6.44%
same,inhibition of growth at 10 µM,UO-31,5.5%
same,inhibition of growth at 10 µM,TK-10,-33.4%
same,inhibition of growth at 10 µM,SN12C,0.04%
same,inhibition of growth at 10 µM,RXF 393,95.7%
same,inhibition of growth at 10 µM,A498,-8.94%
same,inhibition of growth at 10 µM,MOLT-4,11.5%
same,inhibition of growth at 10 µM,K562,8.89%
same,inhibition of growth at 10 µM,HL-60(TB),4.85%
same,inhibition of growth at 10 µM,CCRF-CEM,2.95%
same,inhibition of growth at 10 µM,DU-145,-4.25%
same,inhibition of growth at 10 µM,OVCAR-5,-4.44%
same,inhibition of growth at 10 µM,OVCAR-4,7.93%
same,inhibition of growth at 10 µM,OVCAR-3,-13.9%
same,inhibition of growth at 10 µM,NCI/ADR-RES,-6.33%
same,inhibition of growth at 10 µM,MCF7,-6.37%
same,inhibition of growth at 10 µM,SW-620,-1.96%
same,inhibition of growth at 10 µM,HCT-15,1.55%
same,inhibition of growth at 10 µM,HCT-116,-3.55%
same,inhibition of growth at 10 µM,HCC 2998,-54%
same,inhibition of growth at 10 µM,COLO 205,-14.7%
same,inhibition of growth at 10 µM,NCI-H522,9.78%
same,inhibition of growth at 10 µM,NCI-H322M,-16.5%
same,inhibition of growth at 10 µM,NCI-H23,-1.8%
same,inhibition of growth at 10 µM,NCI-H226,-9.94%
same,inhibition of growth at 10 µM,A549,-8.84%
same,inhibition of growth at 10 µM,SF-268,-21.6%
same,inhibition of growth at 10 µM,SF-539,-0.9%
